Tests used:
[1] = molecular target: Adenosine receptor A2a (Rattus norvegicus) (UniProt P30543); assay: Displacement of [3H]MSX-2 from A2A receptor in rat brain striatal membrane at 100 uM by liquid scintillation counting; format: cell membranes
In short: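 Rat striatal membranes (ca. 70 μg/mL protein), pretreated with 0.2 IU/mL adenosine deaminase, incubated with [3H]MSX-2 in 50 mM Tris-HCl pH 7.4 for 30 min at 25 °C. Nonspecific binding with 50 μM NECA. Filtration on GF/B filters presoaked in 0.3% polyethylenimine, scintillation counting. Percent inhibition at 100 μM, n = 3.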

[2] = molecular target: T1, Adenosine receptor A1 (Rattus norvegicus) (UniProt P25099); assay: Displacement of [3H]CCPA from adenosine A1 receptor in rat brain cortical membrane at 100 uM by liquid scintillation counting; format: cell membranes
T1 sequence (whole entry): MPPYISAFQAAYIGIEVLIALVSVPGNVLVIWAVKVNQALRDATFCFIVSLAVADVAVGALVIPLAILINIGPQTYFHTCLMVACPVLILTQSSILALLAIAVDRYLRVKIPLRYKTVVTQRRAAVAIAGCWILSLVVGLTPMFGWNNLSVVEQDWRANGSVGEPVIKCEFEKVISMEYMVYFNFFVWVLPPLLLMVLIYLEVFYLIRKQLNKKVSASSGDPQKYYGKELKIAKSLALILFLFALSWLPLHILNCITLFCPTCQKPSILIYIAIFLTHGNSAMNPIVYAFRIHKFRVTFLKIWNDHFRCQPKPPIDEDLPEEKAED
In short: (§1)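 Rat cortical membranes (ca. 70 μg/mL protein), pretreated with 0.2 IU/mL adenosine deaminase, incubated with [3H]CCPA in 50 mM Tris-HCl pH 7.4 for 90 min at 25 °C. Nonspecific binding with 10 μM 2-chloroadenosine. GF/B filtration, scintillation counting.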

Rattus norvegicus = species on record: Rattus norvegicus; assay: Displacement of [3H]flunitrazepam from GABAA receptor in rat brain cortical membrane at 10 uM; format: cell membranes
Adenosine receptor A1 [3] = molecular target: T2, Adenosine receptor A1 (Rattus norvegicus, UniProt P25099); assay: Displacement of [3H]CCPA from adenosine A1 receptor in rat brain cortical membrane by liquid scintillation counting; format: cell membranes; in short: as §1
T2 sequence (P25099 whole entry): T1 sequence (whole entry)

Adenosine receptor A1 [4] = molecular target: T3, Adenosine receptor A1 (Homo sapiens, UniProt P30542); assay: Displacement [3H]DPCPX from of human adenosine A1 receptor at high affinity state expressed in CHO cells; format: cell-based
T3 sequence (P30542 whole entry): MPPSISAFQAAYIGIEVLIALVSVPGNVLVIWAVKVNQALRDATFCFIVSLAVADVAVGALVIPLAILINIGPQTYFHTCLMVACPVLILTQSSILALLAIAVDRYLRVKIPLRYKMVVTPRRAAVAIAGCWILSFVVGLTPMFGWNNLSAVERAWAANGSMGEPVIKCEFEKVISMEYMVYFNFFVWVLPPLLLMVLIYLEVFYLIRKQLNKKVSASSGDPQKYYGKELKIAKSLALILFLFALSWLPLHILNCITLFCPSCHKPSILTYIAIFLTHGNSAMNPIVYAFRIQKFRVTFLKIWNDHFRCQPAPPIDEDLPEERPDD
In short: (§2)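 CHO-hA1 membranes (20 μg/mL protein), competition against [3H]DPCPX with or without 100 μM GTP. Incubation in 50 mM Tris-HCl pH 7.4, 90 min at 25 °C, after adenosine deaminase pretreatment. Nonspecific binding with 10 μM DPCPX. GF/B filtration, scintillation counting. Ki values for high- and low-affinity states taken from the biphasic curve without GTP.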

Adenosine receptor A1 [5] = molecular target: T3, Adenosine receptor A1; assay: Displacement [3H]DPCPX from of human adenosine A1 receptor expressed in CHO cells in presence of GTP; format: cell-based; in short: as §2
Adenosine receptor A1 [6] = molecular target: T2, Adenosine receptor A1; assay: Agonist activity at adenosine A1 receptor in rat cortical membrane by [35S]GTPgammaS binding assay; format: functional, cell membranes
Adenosine receptor A1 [7] = molecular target: T3, Adenosine receptor A1; assay: Displacement [3H]DPCPX from of human adenosine A1 receptor at low affinity state expressed in CHO cells; format: cell-based; in short: as §2
[8] = molecular target: T1, Adenosine receptor A1 (Rattus norvegicus); assay: Agonist activity at adenosine A1 receptor in rat cortical membrane by [35S]GTPgammaS binding assay relative to control; format: functional, cell membranes
In short: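 Rat cortical membranes (7 μg/tube) incubated 45 min at 25 °C with 0.1-0.5 nM [35S]GTPγS in 50 mM Tris-HCl pH 7.4 with 1 mM EDTA, 5 mM MgCl2, 1 mM DTT, 10 μM GDP, 100 mM NaCl, 2 IU/mL adenosine deaminase, 0.5% BSA. Nonspecific binding with 10 μM unlabeled GTPγS. Filtration, scintillation counting; stimulation expressed as percent of basal.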

Adenosine receptor A2a (Rattus norvegicus), sequence (P30543 whole entry): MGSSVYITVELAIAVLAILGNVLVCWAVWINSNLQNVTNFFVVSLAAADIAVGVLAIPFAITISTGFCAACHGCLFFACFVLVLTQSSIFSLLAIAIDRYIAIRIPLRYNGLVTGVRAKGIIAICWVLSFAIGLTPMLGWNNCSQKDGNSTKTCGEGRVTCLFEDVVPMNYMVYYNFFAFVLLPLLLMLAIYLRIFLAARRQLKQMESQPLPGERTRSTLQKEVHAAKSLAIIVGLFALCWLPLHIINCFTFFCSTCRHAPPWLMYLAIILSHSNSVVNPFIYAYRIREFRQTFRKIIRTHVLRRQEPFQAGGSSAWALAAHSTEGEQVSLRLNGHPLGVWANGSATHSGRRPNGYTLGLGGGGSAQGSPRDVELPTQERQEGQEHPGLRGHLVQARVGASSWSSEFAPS

inhibition [1] | inhibition [2] | Activity [8] | Structure (SMILES) | further results
0% | 29% |  | COc1cc([C@H]2OC[C@](O)(Cc3ccc(O[C@@H]4O[C@H](CO)[C@@H](O)[C@H](O)[C@H]4O)c(OC)c3)[C@]2(O)CO)ccc1O | 
11% | 29% |  | COc1cc([C@H]2OC[C@H](Cc3ccc(O[C@@H]4O[C@H](CO)[C@@H](O)[C@H](O)[C@H]4O)c(OC)c3)[C@]2(O)CO)ccc1O | 
49% | 80% | 126% | COc1cc([C@H]2OC[C@](O)(Cc3ccc(O[C@@H]4O[C@H](CO)[C@@H](O)[C@H](O)[C@H]4O)c(OC)c3)[C@@H]2COC[C@H]2O[C@@](CO)(O[C@H]3O[C@H](CO)[C@@H](O)[C@H](O)[C@H]3O)[C@@H](O)[C@@H]2O)ccc1O | Ki (Adenosine receptor A1 [3]): 5.28 µM; Ki (Adenosine receptor A1 [4]): 0.026 µM; Ki (Adenosine receptor A1 [5]): 31 µM; EC50 (Adenosine receptor A1 [6]): 3.98 µM; Ki (Adenosine receptor A1 [7]): 23.6 µM

The remaining lines, values behind:

Structure (SMILES) | inhibition [1] | inhibition [2] | Activity [8] | further results
Cn1c(=O)c2c(ncn2C)n(C)c1=O | 58% |  |  | 
COc1cc([C@H]2OC[C@H]3[C@@H]2CO[C@@H]3c2ccc(O[C@@H]3O[C@H](CO)[C@@H](O)[C@H](O)[C@H]3O)c(OC)c2)ccc1O[C@@H]1O[C@H](CO)[C@@H](O)[C@H](O)[C@H]1O |  |  |  | Activity (Rattus norvegicus): 23%
OC[C@H]1O[C@@H](n2cnc3c(NC4CCCC4)ncnc32)[C@H](O)[C@@H]1O |  |  | 193% | 

From ChEMBL document CHEMBL1150660, “Lignans isolated from valerian: identification and characterization of a new olivil derivative with partial agonistic activity at A(1) adenosine receptors” (J Nat Prod, 2002)
